A selection: hits, their analogues and other compounds. The true share with any hit is near 1.4%.
Dyrk1A ADPGlo: inhibitors of rat Dyrk1A kinase; Q63470; ADP-Glo luminescence, NFATc1 peptide; inhibition, % at 12.5 µM; hit rate 0.43% among 310,000; in the data active = inhibition above about 50%;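 also: plate controls were vehicle with enzyme for no effect and no enzyme for full effect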
PvdQ inh: blocks Pseudomonas aeruginosa PvdQ acylase activity; inhibition, % at 10 µM; purified PvdQ acylase, fluorescence plate reader; AID 488965; hit rate 0.063% among 340,000; in the data active = inhibition above about 30%, passing the limit was not always enough;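 also: 0% = vehicle neutral wells and 100% = reference inhibitor wells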
CAL PDZ FP-1: inhibitors of human CAL PDZ peptide binding; hit rate 0.02% among 330,000; Q9HD26; purified CAL PDZ, TMR-peptide fluorescence polarization, 1 h; inhibition, % at 20 µM; AID 504414;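 active = highest replicate inhibition of at least 40%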;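 also: plate controls were DMSO neutral control wells for no effect and unlabeled competitor peptide control wells for full effect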
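Control set: unlabelled peptide and DMSO controls / Material: purified CerCALP PDZ construct / Timing: 1 h incubation at room temperature before polarization reading / Doses: 20 µM, one dose / Detection: fluorescence polarization (mP)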
CDK5 inh: inhibitors of human CDK5/p35 kinase. Q00535+Q15078. Recombinant CDK5/p35, ADP-Glo luminescence, 60 min. inhibition, % at 10 µM. hit rate 0.01% among 330,000. AID 488839;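 active = highest replicate inhibition of at least 50% and at least 75% of replicates reaching 50%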;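 also: plate controls were DMSO neutral control for no effect and GW8510 at 10 µM for full effect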
Target sequence (Q00535 whole entry, looked up): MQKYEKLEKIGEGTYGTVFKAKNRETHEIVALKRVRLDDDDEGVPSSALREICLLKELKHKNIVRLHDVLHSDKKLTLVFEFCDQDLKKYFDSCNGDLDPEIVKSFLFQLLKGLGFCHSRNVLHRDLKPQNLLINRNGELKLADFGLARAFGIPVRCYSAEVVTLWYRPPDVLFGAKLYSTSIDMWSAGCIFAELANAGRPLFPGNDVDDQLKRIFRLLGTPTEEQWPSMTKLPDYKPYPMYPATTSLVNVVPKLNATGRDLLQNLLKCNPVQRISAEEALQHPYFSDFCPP
Target sequence (Q15078 whole entry, looked up): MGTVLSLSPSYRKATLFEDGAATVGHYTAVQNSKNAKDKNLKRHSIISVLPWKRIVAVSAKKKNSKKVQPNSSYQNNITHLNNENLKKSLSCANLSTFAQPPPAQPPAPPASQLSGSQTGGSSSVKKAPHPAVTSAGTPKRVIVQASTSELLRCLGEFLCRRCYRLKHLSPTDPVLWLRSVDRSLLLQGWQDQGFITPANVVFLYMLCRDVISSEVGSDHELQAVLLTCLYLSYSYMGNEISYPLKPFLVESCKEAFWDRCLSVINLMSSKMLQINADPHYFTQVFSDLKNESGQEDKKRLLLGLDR
TbMetRS inhib: blocks T. brucei methionyl-tRNA synthetase activity; inhibition, % at 11.9 µM; AID 624268; purified T. brucei MetRS, ATP depletion, Kinase-Glo luminescence; hit rate 0.4% among 360,000;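 active = inhibition above a per-plate cutoff of the control wells' mean inhibition plus 3 SD, cut at about 5.5% in these data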;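 also: 0% = DMSO wells median and 100% = median of wells with control inhibitor compound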
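Test system: purified T. brucei MetRS enzyme. Also added: ATP, methionine and E. coli bulk tRNA substrates. Compound: 11.9 µM single point. Schedule: 15 min enzyme-compound preincubation, 2 h reaction, 10 min detection, 25 °C. Signal: luciferase luminescence of residual ATP, Kinase-Glo. Evaluation: percent inhibition versus plate control medians. Controls: DMSO wells, low control.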
CAL PDZ FP-2: blocks peptide binding to the human CAL PDZ domain; hit rate 0.92% among 300,000; AID 602252; inhibition, % at 24.9 µM; purified CAL PDZ, TMR-peptide fluorescence polarization, 1 h; Q9HD26;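 active = mean inhibition of at least 30% with at least half of replicates also reaching 30%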;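 also: 0% = DMSO neutral control and 100% = excess unlabeled competitor peptide PRC23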
TbMetRS confirm: confirmation of Trypanosoma brucei MetRS inhibitors | hit rate 93% among 1,400 | T. brucei MetRS enzyme, luminescence (ATP depletion) | shares compounds with TbMetRS inhib | inhibition, % at 11.9 µM; in the data active = inhibition above about 7%
Jurkat tox: Jurkat T cell cytotoxicity for MetRS hits; Jurkat cells viability, ATP luminescence; hit rate 12% among 1,400; inhibition, % at 8.3 µM; shares compounds with TbMetRS inhib; in the data active = inhibition above about 15%;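 also: 0% = vehicle and 100% = reference inhibitor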
Tb MetRS inh FP: orthogonal test for Trypanosoma brucei MetRS inhibitors. purified T. brucei MetRS, fluorescence polarization. shares compounds with TbMetRS inhib. hit rate 44% among 1,400. inhibition, % at 11.9 µM; in the data active = inhibition above about 17%;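 also: 0% = vehicle wells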
* hit, by the source's call; . = no result given.

SMILES	Dyrk1A ADPGlo	PvdQ inh	CAL PDZ FP-1	CDK5 inh	TbMetRS inhib	CAL PDZ FP-2	TbMetRS confirm	Jurkat tox	Tb MetRS inh FP
O=C(CNc1cc(S(=O)(=O)N2CCOCC2)ccc1N1CCCC1)Nc1ccc(Cl)cc1	.	-10	0	0	48*	-5	65*	3	35*
COc1ccc(-c2nc(CS(=O)(=O)CC(=O)Nc3ccc(Cl)cc3)c(C)o2)cc1	6	-8	-1	-2	12*	.	34*	46*	26*
Cc1ccccc1OCCCC(=O)Nc1ccc(Br)cc1	5	-11	-2	-1	6.4*	1	8.2*	20*	10
CC(=O)C1=CCC(c2ccccc2)N(Cc2ccccc2)C1 (stereo unspecified)	.	.	.	.	0	.	.	.	.
Cc1ccc(SCc2nc3ccccc3n2CC(=O)Nc2ccccc2)cc1	0	-15	-2	1	2	.	.	.	.
OC(c1ccc(F)cc1)c1ncc(-c2ccc3ccccc3c2)[nH]1 (stereo unspecified)	.	.	.	.	1	.	.	.	.
N#CCCN(C(=O)COC(=O)c1ccc(S(=O)(=O)N2CCOCC2)cc1)c1ccccc1	.	-11	-1	-1	0	.	.	.	.
COc1cc(NC(=S)Nc2ccccn2)cc(OC)c1OC	7	-7	-1	-1	-1	0	.	.	.
COC(=O)[C@]12CCCCC=C1N(CCc1ccc(OC)c(OC)c1)C(=O)[C@H](CC(=O)NCCc1ccccc1OC)C2	.	.	.	.	0	.	.	.	.
O=C(c1ccncc1)c1ccc(N2CCN(C3CC(=O)N(Cc4ccccc4)C3=O)CC2)cc1 (stereo unspecified)	-1	-2	-1	1	15*	-5	28*	13	6
O=C(NCc1cc(Cl)cc(Cl)c1)c1ccc2sc([C@H]3C[C@H](O)[C@@H](CO)O3)nc2c1	.	.	.	.	27*	.	69*	7	39*
CCc1cccc(NC(=O)Cn2c(=O)oc3cc(S(=O)(=O)N4CCOCC4)ccc32)c1	0	-14	1	-1	7.0*	-2	12*	0	3
OC(c1cccnc1)c1nc(/C=C/c2ccc(C(F)(F)F)cc2)cs1 (stereo unspecified)	.	.	.	.	0	.	.	.	.
CC(C)c1ccc(C(C(C(=O)c2ccccc2)N2CCOCC2)N2CCOCC2)cc1 (stereo unspecified)	-4	2	-2	0	0	-5	.	.	.
O=C(NCc1ccc(F)cc1)c1cc(C2CCCN(C(=O)C3CCCCC3)C2)on1 (stereo unspecified)	.	.	.	.	0	.	.	.	.
CC(=O)c1ccc(Oc2ncnc(N)c2[N+](=O)[O-])cc1	1	-17	0	0	0	-2	.	.	.
Cc1c(C(=O)NCc2ccccc2C(F)(F)F)sc(=O)n1Cc1ccc(F)cc1	.	.	.	.	-1	.	.	.	.
CC(C)N1C(=O)c2ccccc2NC(=O)C1C(=O)NC1CC1 (stereo unspecified)	.	.	.	.	0	.	.	.	.
Cc1cc(Cl)ccc1OCc1cn2cccnc2n1	.	-6	-1	0	11*	-7	21*	5	2
COc1ccc(CNC(=O)CSc2nnc3c(n2)[nH]c2ccc(F)cc23)cc1	3	2	-2	1	33*	-1	92*	-4	66*
O=S(=O)(c1ccccc1)c1nc(Nc2cccc(O)c2)sc1Cl	3	-1	-1	3	10*	-10	20*	18*	6
Cc1ccc2[nH]c3c(NCCN4CCOCC4)ncnc3c2c1	4	-3	-2	-2	11*	-3	22*	4	8
Cc1ccc2nc(SCC(=O)Nc3ccc(F)c([N+](=O)[O-])c3)[nH]c2c1	3	-5	-2	0	39*	-4	50*	19*	27*
O=C(O)c1ccc(Nc2nc3ccc(Cl)cc3[nH]2)cc1	39	7	0	3	11*	0	44*	-3	14
CC1=C(C(=O)N(C(C)C)C(C)C)CC(CC(=O)NCc2cccc3ccccc23)C(=O)N1CCC1=CCCCC1 (stereo unspecified)	.	.	.	.	0	.	.	.	.
SMILES	Dyrk1A ADPGlo	PvdQ inh	CAL PDZ FP-1	CDK5 inh	TbMetRS inhib	CAL PDZ FP-2	TbMetRS confirm	Jurkat tox	Tb MetRS inh FP
O=C1Nc2ccccc2N(C(=O)c2ccc(-c3ccccc3)cc2)C1c1nc2ccccc2[nH]1 (stereo unspecified)	.	.	.	.	-4	.	.	.	.
CNC(=O)c1c(C)nc(SCC(=O)NCc2ccc(OC)cc2)c(C#N)c1-c1ccco1	2	-11	0	-1	0	55*	.	.	.
CCCCc1c(-c2ccccc2OC)ncn1CCc1cccc(Cl)c1	.	.	.	.	5.8*	.	16*	36*	5
CCOC(=O)N1CCN(C(=O)C[C@@H]2C[C@@]3(C(=O)OC)CCCCC=C3N(Cc3cccc4ccccc34)C2=O)CC1	.	.	.	.	-1	.	.	.	.
CCOC(=O)c1ccc2c(c1)NCc1cccc(OC)c1O2	0	-10	1	1	5.8*	-4	11*	11	9
CC(C)C[C@@H](CN1CCC[C@@H]1CN1C(=S)NC[C@@H]1Cc1ccc(O)cc1)N1C[C@H](Cc2ccc(O)cc2)N(CC2CCCCCC2)C1=S	.	.	.	.	0	.	.	.	.
O=C(COc1ccccc1Cl)NNC(=O)c1ccc(-n2cncn2)c([N+](=O)[O-])c1	-4	-10	0	-1	13*	-5	43*	-4	21*
c1ccc2cc3[nH]c(CN4CCOCC4)nc3cc2c1	3	-7	-2	-1	6.6*	-4	13*	10	-1
C/C(=N\Nc1nc2ccccc2[nH]1)c1ccc2c(c1)OCO2	23	16	2	0	7.3*	-3	8.8*	0	18*
CCCCCCCCN1C(=O)[C@H](CC(=O)N2CCN(C(=O)OCC)CC2)C[C@@]2(C(=O)OC)CC(C)(C)CC=C12	.	.	.	.	-1	.	.	.	.
CN(CC(=O)Nc1ccccc1Cl)C(=O)CCSc1ccc(F)cc1	5	-13	-3	0	0	-1	.	.	.
Cc1cc(Br)ccc1NC(=O)CNC(=O)c1ccc(-n2cncn2)c([N+](=O)[O-])c1	-6	-11	-2	-1	27*	-1	63*	1	29*
Clc1ccc2nc(C3CCN(Cc4nnnn4C4CCCCC4)CC3)[nH]c2c1	-6	3	-3	-4	69*	-5	81*	3	56*
CC(=O)c1cccc(NC(=O)CSc2nnc(C(C)N(C)C)n2Cc2ccccc2)c1 (stereo unspecified)	-5	-10	0	0	5.6*	7	2	3	-3
C=CCn1c(NS(=O)(=O)c2ccccc2)c(S(=O)(=O)c2ccc(C)cc2)c2nc3ccccc3nc21	-66	-1	-2	-1	-1	-1	.	.	.
O=C(NNC(=O)c1cc(-c2ccncc2)nc2ccccc12)Nc1ccc(F)cc1	-5	-7	-1	-2	20*	.	39*	-2	19*

Screens from PubChem.
